The results in this text go back to ChEMBL document CHEMBL4304816, “A Novel Biphenyl-based Chemotype of Retinoid X Receptor Ligands Enables Subtype and Heterodimer Preferences” (ACS Med Chem Lett, 2019).

Data set [1] is described as follows: Agonist activity at full-length human RXR/LXR expressed in HEK293T cells at 1 uM after 14 to 16 hrs by dual-glo luciferase reporter gene assay relative to untreated control. It counts as cell-based. The following applies: HEK-293T, read-out: Activity. In outline: (§1)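 RXR:LXR or RXR:PPARγ heterodimer reporter assay with test compound alone. Activation expressed relative to 0.1% DMSO vehicle. Three independent experiments, each in duplicate; mean reported.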
(In a reporter assay the amount or activity of a reporter protein is the signal.)

The nature of data set [2]: Agonist activity at full-length human RXR/LXR expressed in HEK293T cells at 10 uM after 14 to 16 hrs by dual-glo luciferase reporter gene assay relative to untreated control. It counts as cell-based. The note with it: HEK-293T, read-out: Activity. In a few lines: as §1
Data set [3] concerns the target T1, Retinoic acid receptor RXR-beta (Homo sapiens) (UniProt P28702).
T1 sequence (whole entry): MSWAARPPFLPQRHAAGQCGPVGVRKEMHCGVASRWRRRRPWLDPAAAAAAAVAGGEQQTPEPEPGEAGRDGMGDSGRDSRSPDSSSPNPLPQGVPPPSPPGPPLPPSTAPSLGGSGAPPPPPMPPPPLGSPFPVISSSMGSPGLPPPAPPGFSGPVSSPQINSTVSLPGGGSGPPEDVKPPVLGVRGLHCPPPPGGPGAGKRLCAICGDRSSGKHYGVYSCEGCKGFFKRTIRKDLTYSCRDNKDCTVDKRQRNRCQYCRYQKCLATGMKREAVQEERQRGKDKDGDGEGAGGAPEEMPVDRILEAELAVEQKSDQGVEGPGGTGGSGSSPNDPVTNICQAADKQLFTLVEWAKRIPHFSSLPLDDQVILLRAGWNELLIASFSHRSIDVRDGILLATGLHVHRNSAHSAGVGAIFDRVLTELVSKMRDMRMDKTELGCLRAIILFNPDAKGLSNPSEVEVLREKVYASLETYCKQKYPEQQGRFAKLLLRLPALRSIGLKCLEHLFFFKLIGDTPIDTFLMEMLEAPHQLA
Put plainly: Agonist activity at Gal4-LBD fused RXRbeta (unknown origin) expressed in HEK293T cells at 0.1 to 3 uM after 14 to 16 hrs in presence of RXR antagonist HX531 by dual-Glo luciferase reporter gene assay. It counts as cell-based.

Data set [4] is filed under the species Homo sapiens. Put plainly: Agonist activity at full-length human PPARgamma/RXR expressed in HEK293T cells at 10 uM after 14 to 16 hrs in presence of 1 uM rosiglitazone by dual-glo luciferase reporter gene assay relative to rosiglitazone. It is filed as cell-based. In a few lines: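 RXR:PPARγ heterodimer reporter assay run with reference PPARγ agonist rosiglitazone (1 μM) co-applied. Read-out is mean relative synergistic activation, from three independent experiments each run in duplicate.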

The nature of data set [5]: Agonist activity at full-length human RXR/LXR expressed in HEK293T cells at 10 uM after 14 to 16 hrs in presence of 1 uM T0901317 by dual-glo luciferase reporter gene assay relative to T0901317. It is filed as cell-based. The note with it: HEK-293T, read-out: Activity. In a few lines: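 Synergy format: the test compound was co-applied with the partner-receptor reference agonist at 1 μM, either T0901317 (RXR:LXR) or rosiglitazone (RXR:PPARγ). Relative synergistic activation was derived from three independent experiments, each in duplicate; mean reported.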

The target in data set [6] is T2, Retinoic acid receptor RXR-beta (Homo sapiens, UniProt P28702).
T2 sequence (P28702 whole entry): T1 sequence (whole entry)
Put plainly: Agonist activity at Gal4-LBD fused RXRbeta (unknown origin) expressed in HEK293T cells after 14 to 16 hrs by dual-Glo luciferase assay. It counts as cell-based. In a few lines: (§2)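 Gal4-hybrid RXRα/β/γ reporter gene assays in HEK293T cells. Fold activation is the maximal fold activation versus 0.1% DMSO.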

The nature of data set [7]: Metabolic stability in Wistar rat liver microsomes at 10 uM preincubated for 5 mins followed by microsomes addition in presence of NADPH measured up to 60 mins by HPLC analysis. It counts as ADME, Microsome. The note with it: 1 h. For orientation: Liver microsomes are a subcellular fraction often used to study metabolism.
Data set [8] deals with T3, Retinoic acid receptor RXR-alpha (Homo sapiens) (UniProt P19793).
T3 sequence (whole entry): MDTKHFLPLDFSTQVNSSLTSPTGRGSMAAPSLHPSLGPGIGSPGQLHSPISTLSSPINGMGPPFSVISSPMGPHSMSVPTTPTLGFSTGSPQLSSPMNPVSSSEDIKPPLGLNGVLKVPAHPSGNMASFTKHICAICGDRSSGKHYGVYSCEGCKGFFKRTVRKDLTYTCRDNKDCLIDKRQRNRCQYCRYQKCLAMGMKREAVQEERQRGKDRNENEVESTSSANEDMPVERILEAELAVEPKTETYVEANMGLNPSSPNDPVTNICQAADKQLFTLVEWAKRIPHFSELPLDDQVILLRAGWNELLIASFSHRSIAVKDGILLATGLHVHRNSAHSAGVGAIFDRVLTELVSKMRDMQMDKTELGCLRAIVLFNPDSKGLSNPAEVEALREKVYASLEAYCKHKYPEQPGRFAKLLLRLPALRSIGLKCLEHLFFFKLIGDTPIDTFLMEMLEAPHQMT
Put plainly: Agonist activity at Gal4-LBD fused RXRalpha (unknown origin) expressed in HEK293T cells at 0.1 to 3 uM after 14 to 16 hrs in presence of RXR antagonist HX531 by dual-Glo luciferase reporter gene assay. It is filed as cell-based.

The nature of data set [9]: Solubility of compound at 3 mg after 24 hrs by HPLC analysis. It is filed as physicochemical.
For data set [10], the target named is T4, Retinoic acid receptor RXR-gamma (Homo sapiens, UniProt P48443).
T4 sequence (P48443 whole entry): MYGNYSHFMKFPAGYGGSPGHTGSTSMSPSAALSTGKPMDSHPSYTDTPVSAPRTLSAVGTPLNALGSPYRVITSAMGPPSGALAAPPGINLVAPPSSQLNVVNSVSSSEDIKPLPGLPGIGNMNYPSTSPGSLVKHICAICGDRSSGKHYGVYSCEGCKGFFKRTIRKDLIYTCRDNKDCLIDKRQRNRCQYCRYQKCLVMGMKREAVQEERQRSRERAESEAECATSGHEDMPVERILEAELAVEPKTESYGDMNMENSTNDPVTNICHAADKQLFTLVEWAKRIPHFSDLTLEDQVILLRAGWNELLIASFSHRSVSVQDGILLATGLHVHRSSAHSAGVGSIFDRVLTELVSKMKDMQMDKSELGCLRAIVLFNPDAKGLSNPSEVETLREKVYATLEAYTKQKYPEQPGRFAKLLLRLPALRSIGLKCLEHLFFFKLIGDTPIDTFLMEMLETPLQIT
Put plainly: Agonist activity at Gal4-LBD fused RXRgamma (unknown origin) expressed in HEK293T cells after 14 to 16 hrs by dual-Glo luciferase assay. It counts as cell-based. In outline: as §2

Data set [11] concerns the target T5, Retinoic acid receptor RXR-alpha (Homo sapiens, UniProt P19793).
T5 sequence (P19793 whole entry): T3 sequence (whole entry)
Put plainly: Agonist activity at Gal4-LBD fused RXRalpha (unknown origin) expressed in HEK293T cells after 14 to 16 hrs by dual-Glo luciferase assay. It is filed as cell-based. In a few lines: as §2

The target in data set [12] is T6, Retinoic acid receptor RXR-gamma (Homo sapiens) (UniProt P48443).
T6 sequence (whole entry): T4 sequence (P48443 whole entry)
Put plainly: Agonist activity at Gal4-LBD fused RXRgamma (unknown origin) expressed in HEK293T cells at 0.1 to 3 uM after 14 to 16 hrs in presence of RXR antagonist HX531 by dual-Glo luciferase reporter gene assay. It is filed as cell-based.

The species entered for data set [13] is Homo sapiens. Put plainly: Agonist activity at full-length human PPARgamma/RXR expressed in HEK293T cells at 10 uM after 14 to 16 hrs by dual-glo luciferase reporter gene assay relative to untreated control. It is filed as cell-based. In outline: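 RXR:PPARγ heterodimer reporter assay in HEK293T cells with test compound alone. Mean relative activation is taken versus 0.1% DMSO, from three independent experiments each run in duplicate.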

In brackets after ≈: the same amount, converted by molar mass. Activity calls are given as the source filed them. No cut-off for these calls is given here.

With `O=S(=O)(c1ccccc1)N(CC(F)(F)F)c1ccc(C(O)(C(F)(F)F)C(F)(F)F)cc1` [T091317], the activity at 1 µM in data set [1] amounted to 380%.

A word on the EC50: it is the concentration that produces a half-maximal response. The solubility is how much of the substance goes into solution per volume. Read a low solubility as little dissolved substance. As for `O=C(O)Cc1ccc(-c2cc(C(F)(F)F)cc(C(F)(F)F)c2)cc1`, the activity at 10 µM in data set [2] turned out to be 132%; in data set [5], 127%. The Activity result in [3], in data set [8] and in data set [12] was “inactive” in each case. The results for the Activity in data set [4] and in data set [13] were 154% and 267%, respectively. Moreover, the values for the EC50 in data set [6], in [10] and in data set [11] were 150 nM, 220 nM and 80 nM, respectively. Also, the Stability result in data set [7] is reported as “Stable”. In data set [9], this compound came in with a solubility at 24 h of 1.15 µg/mL (≈ 3.3 µM).
